SENP7 inh = SENP7 protease inhibitors, primary screen, biochemical, luminescence, uHTS; Sentrin-specific protease 7 (Homo sapiens), Q9BQF6; recombinant SENP7, Z-RLRGG-aminoluciferin luminescence, 40 min; inhibition, % at 5 µM; 1.5% of 330,000 active;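 active = inhibition above about 50% at the single test dose, limit read from the data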;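 also: plate controls were DMSO with enzyme for no effect and no enzyme buffer wells for full effect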
SENP8 block-1 = SENP8 protease inhibitors, primary screen, biochemical, luminescence; 1.2% of 330,000 active; inhibition, % at 10 µM; purified SENP8, Z-RLRGG-aminoluciferin cleavage; in the data active = inhibition above about 50%
SENP8 block-2 = human SENP8 protease inhibitors, primary screen, biochemical, fluorescence, Nedd8 protein substrate, uHTS; inhibition, % at 20 µM; 0.64% of 360,000 active; recombinant SENP8; AID 602440, 2012; in the data active = inhibition mostly above about 40%, no sharp cut-off; inactive = mostly below about 27%
NRP1-CendR mod = modulators of CendR peptide binding to NRP-1, primary screen, biochemical, fluorescence polarization, uHTS; FAM-RPARPAR peptide binding to NRP-1; inhibition, % at 25 µM; 0.85% of 360,000 active;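 active = inhibition or corrected inhibition above about 18%, plus a signal ratio from 0.5 to 1.5, limit read from the data, passing the limit was not always enough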
Target sequence (O14786 whole entry, looked up): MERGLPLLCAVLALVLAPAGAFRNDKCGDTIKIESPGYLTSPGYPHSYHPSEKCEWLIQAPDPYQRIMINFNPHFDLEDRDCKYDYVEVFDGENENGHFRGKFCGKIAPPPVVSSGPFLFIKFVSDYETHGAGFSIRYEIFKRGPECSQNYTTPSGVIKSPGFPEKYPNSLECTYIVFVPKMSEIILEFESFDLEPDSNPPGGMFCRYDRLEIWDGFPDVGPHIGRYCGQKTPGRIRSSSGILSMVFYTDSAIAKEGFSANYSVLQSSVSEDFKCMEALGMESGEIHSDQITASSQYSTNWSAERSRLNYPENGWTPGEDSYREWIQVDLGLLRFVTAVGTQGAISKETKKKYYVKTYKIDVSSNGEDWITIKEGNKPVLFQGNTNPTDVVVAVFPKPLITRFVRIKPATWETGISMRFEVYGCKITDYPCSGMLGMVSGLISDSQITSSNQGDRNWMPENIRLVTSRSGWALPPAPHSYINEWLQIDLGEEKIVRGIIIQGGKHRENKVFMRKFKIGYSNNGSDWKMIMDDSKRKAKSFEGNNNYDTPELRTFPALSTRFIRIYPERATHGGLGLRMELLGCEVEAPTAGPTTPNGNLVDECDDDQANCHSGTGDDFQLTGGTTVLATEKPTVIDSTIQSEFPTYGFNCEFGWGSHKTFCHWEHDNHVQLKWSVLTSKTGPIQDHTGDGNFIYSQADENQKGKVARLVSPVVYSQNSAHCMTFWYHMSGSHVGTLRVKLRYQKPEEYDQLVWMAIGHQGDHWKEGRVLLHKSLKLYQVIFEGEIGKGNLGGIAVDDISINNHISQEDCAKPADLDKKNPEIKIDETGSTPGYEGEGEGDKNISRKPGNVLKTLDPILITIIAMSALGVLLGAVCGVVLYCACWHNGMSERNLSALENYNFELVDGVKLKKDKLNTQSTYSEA
SENP6 block = SENP6 protease inhibitors, primary screen, biochemical, luminescence, uHTS | AID 2599, 2010 | 1.8% of 330,000 active | Recombinant SENP6 catalytic domain, aminoluciferin luminescence | Sentrin-specific protease 6 (Homo sapiens), Q9GZR1 | inhibition, % at 10 µM;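 active = inhibition above about 50% at the single tested dose, limit read from the data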;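 also: plate controls were DMSO wells with enzyme for no effect and DMSO wells lacking enzyme for full effect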
SENP1 FRET inh = human SENP1 catalytic domain inhibitors, primary screen, biochemical, FRET, uHTS | Sentrin-specific protease 1 (Homo sapiens), Q9P0U3 | recombinant SENP1 catalytic domain, CyPet-SUMO1-YPet FRET cleavage | inhibition, % at 10 µM | 0.21% of 360,000 active | AID 624204, 2012;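 active = inhibition at least 30% at 10 µM, raw YFP signal under a set limit, fluorescence ratio 0.5 to 1.5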;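 also: 0% = enzyme with DMSO and 100% = no enzyme wells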
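Compound: 10 µM single point, 0.5% DMSO; Test system: hSENP1 catalytic domain, recombinant; Timing: 50 min reaction at room temperature; Technique: FRET, CFP and YFP emission; Control set: no-enzyme wells low, DMSO-plus-enzyme wells high control.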
SENP8 confirm = SENP8 protease inhibitors, retest, confirmation, biochemical, luminescence, single concentration. 40% of 6,200 active. shares compounds with SENP7 inh. AID 488912, 2010. Recombinant SENP8, Z-RLRGG-aminoluciferin luminescence, 60 min. inhibition, % at 12.5 µM;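 active = mean inhibition across replicates above about 50%, limit read from the data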
SENP6 confirm = SENP6 protease inhibitors, confirmation, biochemical, luminescence, single concentration; inhibition, % at 12.5 µM; 58% of 6,200 active; shares compounds with SENP7 inh; recombinant SENP6, Z-RLRGG-aminoluciferin luminescence; AID 488915, 2010
SENP7 conf = SENP7 protease inhibitors, retest, confirmation, biochemical, luminescence, single concentration. shares compounds with SENP7 inh. recombinant SENP7, Z-RLRGG-aminoluciferin luminescence, 40 min. inhibition, % at 12.5 µM. 69% of 6,200 active. AID 488917, 2010
Casp3 select = caspase-3 protease inhibitors, confirmation, selectivity assay for SENP inhibitor project, biochemical, single concentration | 60% of 6,200 active | purified caspase-3, Z-DEVD-aminoluciferin luminescence, 60 min | inhibition, % at 12.5 µM | shares compounds with SENP7 inh;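 active = mean inhibition above about 50%, limit read from the data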;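 also: plate controls were enzyme with DMSO for no effect and wells without caspase-3 for full effect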
SENP luc ctr = luminescence interference (SENP counter-screen); AID 488919; Pre-incubated SENP8/Z-RLRGG-aminoluciferin, luciferase luminescence interference; shares compounds with SENP7 inh; 39% of 6,200 active; inhibition, % at 12.5 µM;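 active = mean inhibition above about 50% when retested at one dose, limit read from the data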;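 also: plate controls were DMSO wells with completed reaction for no effect and substrate without enzyme for full effect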
* = called active by the depositor; nt = no result shown. Shown are actives, neighbours in structure and some others; about 3.3% of the full set was active somewhere.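 The calls were made as follows, unless noted: active = mean inhibition above about 50% in the one-dose retest (limit read from the data); inactive = the rest.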

SMILES	SENP7 inh	SENP8 block-1	SENP8 block-2	NRP1-CendR mod	SENP6 block	SENP1 FRET inh	SENP8 confirm	SENP6 confirm	SENP7 conf	Casp3 select	SENP luc ctr
C[C@@H]1CN([C@H](C)CO)C(=O)CCCn2cc(nn2)CO[C@H]1CN(C)S(=O)(=O)c1ccc(C#N)cc1	nt	nt	4	-2	nt	0	nt	nt	nt	nt	nt
CCc1ccc2oc(-c3cc(N=Cc4cccc(OC)c4O)ccc3O)nc2c1	89*	92*	nt	nt	86*	nt	84*	84*	87*	76*	28
CC(C)N=C1NN=C(c2ccc(F)cc2)CS1	79*	73*	4	3	65*	1	84*	85*	99*	96*	89*
COc1cc2c(C#N)c(N3CCCCC3)nc(N)c2c(N)n1	41	62*	-412	6	66*	8	25	34	43	6	20
Cc1ccsc1C(=O)Nc1ccc(C(=O)O)cc1	86*	79*	20	21	-49	2	-13	78*	95*	96*	81*
Cc1cccc(S(=O)(=O)N2C[C@@H](O)COC[C@@H]3O[C@H](CC(=O)NCCCN4CCOCC4)CC[C@H]32)c1	nt	nt	20	3	nt	2	nt	nt	nt	nt	nt
COc1cc(/C=C2\SC(=S)N(Nc3ccccc3)C2=O)ccc1O	72*	89*	52*	-186	93*	50	95*	96*	100*	78*	94*
COc1cc(C(=O)Nc2nc3ccc(S(C)(=O)=O)cc3s2)cc(OC)c1C	0	2	-258	0	9	-4	nt	nt	nt	nt	nt
Cn1c(C(=O)NN)cc2cc(Oc3ccccc3)ccc21	2	-4	-148	3	-34	0	nt	nt	nt	nt	nt
Cc1ccc(NS(=O)(=O)c2ccc(-n3cccn3)cc2)c(Cl)c1	nt	nt	10	13	nt	1	nt	nt	nt	nt	nt
COc1ccc2c(c1OC)C(=O)N(c1cccc(C)c1)C2	59*	33	-16	-15	71*	-2	65*	64*	90*	84*	70*
CN(C(=O)COC(=O)C1CCN(S(=O)(=O)c2c(Cl)cccc2Cl)CC1)C1CCS(=O)(=O)C1 (stereo unspecified)	-7	-3	3	7	4	5	nt	nt	nt	nt	nt
C/C(=N/OC(=O)c1c(F)cccc1F)c1nccs1	80*	46	17	-4	83*	1	74*	75*	97*	65*	82*
Cc1cc(NC(=O)c2ccc3c(c2)OCO3)ccc1NC(=O)c1ccccc1	92*	61*	7	-3	85*	2	-25	32	30	7	-3
Cc1nc2ccccc2c(=O)n1/N=C/c1c(O)ccc2ccccc12	2	-2	0	2	5	-22	nt	nt	nt	nt	nt
Cc1nc(CC(=O)NNS(=O)(=O)c2cccc(Cl)c2Cl)cs1	10	4	9	0	-8	-1	nt	nt	nt	nt	nt
COc1cc(C(=O)C(=O)N2CCC(Cc3ccccc3)CC2)cc2ccccc12	nt	nt	-21	-10	nt	0	nt	nt	nt	nt	nt
Cc1ccccc1NC(=O)c1c(C)cc(=O)oc1C	-4	-2	13	19	-28	2	nt	nt	nt	nt	nt
O=C(/C=C/[C@H]1O[C@@H](n2cnc3c(NC(=O)c4ccccc4)ncnc32)[C@H](O)[C@@H]1O)NCCCN1CCCC1=O	nt	nt	11	8	nt	2	nt	nt	nt	nt	nt
CCN(CC)S(=O)(=O)c1ccc(N=NC2=C(O)CC(C)(C)CC2=O)cc1	1	3	26	10	-2	-1	nt	nt	nt	nt	nt
CNCc1ccc(OCc2ccccc2)c(OC)c1	-9	-15	22	-9	-4	2	nt	nt	nt	nt	nt
Cc1cccc(N=Nc2ccc(O)c3ncccc23)c1	26	33	37	0	69*	-1	-15	-2	9	48	1
Cc1cccnc1NC(=S)NC(=O)c1oc2ccccc2c1C	8	18	-155	4	79*	3	-6	-3	-6	4	5
O=C1C(c2ccncc2)=C(O)c2ccccc21	72*	73*	27	-22	85*	9	84*	83*	96*	91*	67*
C/C(=C\C(=O)c1ccc(C)cc1)Nc1cccc(O)c1	-21	76*	16	14	84*	-5	82*	87*	98*	70*	88*
SMILES	SENP7 inh	SENP8 block-1	SENP8 block-2	NRP1-CendR mod	SENP6 block	SENP1 FRET inh	SENP8 confirm	SENP6 confirm	SENP7 conf	Casp3 select	SENP luc ctr
COc1ccc(CN(C)C(=O)C2CSC3(C)CCC(=O)N23)c(OC)c1 (stereo unspecified)	nt	nt	5	7	nt	0	nt	nt	nt	nt	nt
CN1CCCCC1(C)C(=O)NCc1ccc(F)cc1 (stereo unspecified)	nt	nt	-4	4	nt	0	nt	nt	nt	nt	nt
COc1cccc(S(=O)(=O)N(C)C[C@H]2OCc3cnnn3CCCC(=O)N([C@H](C)CO)C[C@@H]2C)c1	nt	nt	11	-6	nt	1	nt	nt	nt	nt	nt
Cc1ccc(-c2noc(-c3ccccc3C(=O)N3CCCC3)n2)cc1	2	1	14	4	2	1	nt	nt	nt	nt	nt
Nc1cccc2c1C(=O)N(c1ccccc1)C2=O	1	1	-429	-3	-4	-50	nt	nt	nt	nt	nt
CCCCCNC(=O)C(C1CC1)n1c(=O)c(-c2ccco2)nc2ccccc21 (stereo unspecified)	nt	nt	-424	-24	nt	-62	nt	nt	nt	nt	nt
CC1=NN(C(N)=S)C(=O)C1N=Nc1ccccc1Cl (stereo unspecified)	53*	83*	42*	-4	89*	2	43	90*	98*	82*	31
O=C(N/N=C/c1ccccc1Cl)c1ccc(F)cc1	37	9	8	-10	69*	0	2	16	8	48	44
